Data: ChEMBL document CHEMBL3233000, “Cytotoxic ent-kaurane diterpenoids from Isodon wikstroemioides” (J Nat Prod, 2014)

Assays:
Assay type in all cases: functional, cell-based
[1] = system: HL-60; assay: Cytotoxicity against human HL60 cells assessed as growth inhibition after 48 hrs by MTS assay; conditions: HL-60, 48 h
Summary of the method: (§1)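 Cell lines from ATCC, grown in RPMI-1640 or DMEM with 10% FBS at 37 °C, 5% CO2. Cells seeded, incubated 12 h at 37 °C, then screened at 40 μM for 48 h with MTS read-out. Where growth inhibition reached 50%, retested at 0.064, 0.32, 1.6, 8 and 40 μM in triplicate. Cisplatin and paclitaxel were positive controls. IC50 by Reed and Muench method.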

[2] = system: SMMC-7721; assay: Cytotoxicity against human SMMC7721 cells assessed as growth inhibition after 48 hrs by MTS assay; conditions: SMMC-7721, 48 h; summary of the method: as §1
[3] = system: A549; assay: Cytotoxicity against human A549 cells assessed as growth inhibition after 48 hrs by MTS assay; conditions: A549, 48 h; summary of the method: as §1
[4] = system: MCF7; assay: Cytotoxicity against human MCF7 cells assessed as growth inhibition after 48 hrs by MTS assay; conditions: MCF7, 48 h; summary of the method: as §1
[5] = system: SW480; assay: Cytotoxicity against human SW480 cells assessed as growth inhibition after 48 hrs by MTS assay; conditions: SW480, 48 h; summary of the method: as §1
[6] = system: RAW264.7; assay: Inhibition of nitric oxide production in LPS-stimulated mouse RAW264.7 cells after 18 hrs by griess reagent based plate reader analysis; conditions: RAW264.7, 18 h
Summary of the method: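 RAW264.7 macrophages seeded at 2 × 10^5 cells/well. Treated with serial dilutions (top concentration 25 μM), then stimulated with LPS 1 μg/mL for 18 h. Supernatant NO measured with Griess reagents, absorbance 550 nm. MG-132 was the positive control. Viability was checked in parallel by MTT (595 nm) to exclude cytotoxic interference.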

Row | IC50 [6] [µM] | SMILES | IC50 [1] [µM] | IC50 [2] [nM] | IC50 [3] [µM] | IC50 [4] [nM] | IC50 [5] [nM]
1 | 1.9 | C=C1C(=O)[C@@]23[C@H](O)C[C@@H]4[C@@](C)(COC(C)=O)CCC[C@@]4(C)[C@@H]2C[C@H](O)[C@@H]1[C@H]3O [ALBOPILOSIN A] | 2 | 1400 | 3.2 | 1700 | 900
2 | 9.9 | C=C1C(=O)[C@@]23CC[C@@H]4[C@@](C)(CO)CCC[C@@]4(C=O)[C@@H]2CC[C@@H]1[C@H]3O | > 10 | > 10000 | > 10 | > 10000 | > 10000
3 | 16.8 | C=C1C(=O)[C@]23[C@H](O)[C@H]1[C@@H](O)C[C@H]2[C@]1(C)CCC[C@](C)(CO)[C@H]1C[C@H]3OC(C)=O | > 10 | > 10000 | > 10 | > 10000 | 6900
4 | 1.1 | C=C1C(=O)[C@@]23CC(=O)[C@@H]4C(C)(C)CCC[C@@]4(C)[C@@H]2[C@@H](O)C[C@@H]1[C@H]3O | 3.1 | 800 | 1 | 1600 | 1000
